Reference: ChEMBL document CHEMBL1140462, “Convenient synthesis of indeno[1,2-c]isoquinolines as constrained forms of 3-arylisoquinolines and docking study of a topoisomerase I inhibitor into DNA-topoisomerase I complex” (Bioorg Med Chem Lett, 2007)
Activity calls are given as the source filed them. The calls are words filed in the database; no cut-off is given here.

Key:
SK-MEL-2 = test: Cytotoxicity against human SK-MEL-2 cells by SRB assay; type: functional, cell-based
Summary of the method: (§1)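 Panel of four human tumour lines: A549 (lung), SKOV-3 (ovarian), SK-MEL-2 (melanoma) and HCT 15 (colon). Each was exposed to compound in vitro, and cytotoxicity was read out by sulforhodamine B (SRB) staining.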

A549 = test: Cytotoxicity against human A549 cells by SRB assay; type: functional, cell-based; summary of the method: as §1
[1] = Cytotoxicity against human OV3 cells by SRB assay; type: functional, cell-based; summary of the method: as §1
HCT-15 = test: Cytotoxicity against human HCT15 cells by SRB assay; type: functional, cell-based; summary of the method: as §1
[2] = target: T1, DNA topoisomerase 1 (Homo sapiens) (UniProt P11387); test: Inhibition of topoisomerase 1 by supercoiled DNA unwinding method relative to camptothecin; type: functional
T1 sequence (whole entry): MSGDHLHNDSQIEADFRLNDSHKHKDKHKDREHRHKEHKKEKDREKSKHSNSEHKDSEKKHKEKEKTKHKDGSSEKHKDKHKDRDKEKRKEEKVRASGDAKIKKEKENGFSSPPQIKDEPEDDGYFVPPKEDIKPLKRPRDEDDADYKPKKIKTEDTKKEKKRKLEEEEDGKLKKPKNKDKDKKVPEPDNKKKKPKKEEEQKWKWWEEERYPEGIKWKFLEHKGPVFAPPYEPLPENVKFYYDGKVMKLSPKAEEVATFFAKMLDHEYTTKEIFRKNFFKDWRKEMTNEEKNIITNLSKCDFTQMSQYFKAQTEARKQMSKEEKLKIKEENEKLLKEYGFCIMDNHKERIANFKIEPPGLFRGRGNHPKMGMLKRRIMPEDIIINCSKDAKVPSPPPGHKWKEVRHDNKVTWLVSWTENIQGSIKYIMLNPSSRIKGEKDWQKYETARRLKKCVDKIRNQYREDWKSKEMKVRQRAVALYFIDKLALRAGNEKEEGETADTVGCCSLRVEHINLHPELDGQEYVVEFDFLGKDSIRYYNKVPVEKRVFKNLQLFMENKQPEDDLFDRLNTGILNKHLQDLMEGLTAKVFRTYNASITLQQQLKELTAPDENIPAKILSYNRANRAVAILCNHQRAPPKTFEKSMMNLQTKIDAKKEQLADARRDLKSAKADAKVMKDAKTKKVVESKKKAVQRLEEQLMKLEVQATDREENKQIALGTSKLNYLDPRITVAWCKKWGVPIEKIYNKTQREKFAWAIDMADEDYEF

Compound `Cc1ccc2c(=O)n(C)c3c(c2c1)C(=O)c1ccccc1-3` has an IC50 (SK-MEL-2) of 17.1 µM, an IC50 (A549) of 20.1 µM and an IC50 [1] of 16.3 µM. For the same compound, the IC50 (HCT-15) was 14.3 µM.

For `COc1ccc(Cn2c3c(c4cc(C)ccc4c2=O)C(O)c2ccccc2-3)cc1` (stereo not drawn), the IC50 (SK-MEL-2) was 181 µM, the IC50 (A549) was 100 µM and the IC50 [1] was 71 µM. The IC50 (HCT-15) was 20.2 µM.

`Cc1ccc2c(=O)n(C)c3c(c2c1)C(OCC(C)C)c1ccccc1-3` (stereo not drawn) showed an IC50 (SK-MEL-2) of 10.5 µM, an IC50 (A549) of 28.2 µM and an IC50 [1] of 38.4 µM. The IC50 (HCT-15) was 27.4 µM.

`CCCCCOC1c2ccccc2-c2c1c1cc(C)ccc1c(=O)n2Cc1ccc(OC)cc1` (stereo not drawn) gave an IC50 (SK-MEL-2) of 11.2 µM, an IC50 (A549) of 11.2 µM and an IC50 [1] of 5.7 µM. For the same compound, the IC50 (HCT-15) was 5.59 µM.

Work on `Cn1c2c(c3ccccc3c1=O)C(=O)c1ccccc1-2` yielded an IC50 (SK-MEL-2) of 90.2 µM, an IC50 (A549) of 23.5 µM and an IC50 [1] of 81 µM. It also gave an IC50 (HCT-15) of 30.6 µM.

With `CCCOC1c2ccccc2-c2c1c1cc(C)ccc1c(=O)n2Cc1ccc(OC)cc1` (stereo not drawn) the IC50 (SK-MEL-2) was 6.26 µM, the IC50 (A549) was 3.45 µM and the IC50 [1] was 5.76 µM. The IC50 (HCT-15) was 1.42 µM and the Activity [2] was “Active”.

Work on `CCOC1c2ccccc2-c2c1c1cc(C)ccc1c(=O)n2Cc1ccc(OC)cc1` (stereo not drawn) yielded an IC50 (SK-MEL-2) of 3.6 µM, an IC50 (A549) of 6.71 µM and an IC50 [1] of 5.89 µM. For the same compound, the IC50 (HCT-15) was 1.93 µM.

With `COc1ccc(Cn2c3c(c4cc(C)ccc4c2=O)C(OC(C)C)c2ccccc2-3)cc1` (stereo not drawn) the IC50 (SK-MEL-2) was 2.43 µM, the IC50 (A549) was 6.22 µM and the IC50 [1] was 1.21 µM. The IC50 (HCT-15) was 0.91 µM and the Activity [2] was “Active”.

With `COc1cccc2c1C(=O)c1c(O)c3c(c(O)c1C2=O)C[C@@](O)(C(=O)CO)C[C@@H]3O[C@H]1C[C@H](N)[C@H](O)[C@H](C)O1` (stereo in doubt) [DOXORUBICIN] the IC50 [1] was 1.17 µM.

For `Cn1c2c(c3ccccc3c1=O)Cc1ccccc1-2`, the IC50 (SK-MEL-2) was 130 µM, the IC50 (A549) was 30.1 µM and the IC50 [1] was 30.6 µM. It also gave an IC50 (HCT-15) of 20.5 µM.

Work on `COc1ccc(Cn2c3c(c4cc(C)ccc4c2=O)Cc2ccccc2-3)cc1` yielded an IC50 (SK-MEL-2) of 31.9 µM, an IC50 (A549) of 51 µM and an IC50 [1] of 23.2 µM. It also gave an IC50 (HCT-15) of 8.9 µM.

Work on `CCOC1c2ccccc2-c2c1c1cc(C)ccc1c(=O)n2C` (stereo not drawn) yielded an IC50 (SK-MEL-2) of 40.9 µM, an IC50 (A549) of 90 µM and an IC50 [1] of 70.9 µM. It also gave an IC50 (HCT-15) of 20.6 µM.

In the case of `CCCCCOC1c2ccccc2-c2c1c1cc(C)ccc1c(=O)n2C` (stereo not drawn), the IC50 (SK-MEL-2) is reported as 26.5 µM, the IC50 (A549) is reported as 16.2 µM and the IC50 [1] is reported as 13.3 µM. The IC50 (HCT-15) was 22 µM.

With `CCCOC1c2ccccc2-c2c1c1cc(C)ccc1c(=O)n2C` (stereo not drawn) the IC50 (SK-MEL-2) was 80.3 µM, the IC50 (A549) was 40.6 µM and the IC50 [1] was 70.7 µM. The IC50 (HCT-15) was 10.9 µM.

With `Cc1ccc2c(=O)n(C)c3c(c2c1)Cc1ccccc1-3` the IC50 (SK-MEL-2) was 80.3 µM, the IC50 (A549) was 130 µM and the IC50 [1] was 261 µM. For the same compound, the IC50 (HCT-15) was 20.1 µM.

Work on `CC[C@@]1(O)C(=O)OCc2c1cc1n(c2=O)Cc2cc3ccccc3nc2-1` [CAMPTOTHECIN] yielded an IC50 (SK-MEL-2) of 0.075 µM, an IC50 (A549) of 0.067 µM and an IC50 [1] of 0.024 µM. For the same compound, the IC50 (HCT-15) was 0.08 µM and the Activity [2] was “Active”.

`CCCCOC1c2ccccc2-c2c1c1cc(C)ccc1c(=O)n2C` (stereo not drawn) gave an IC50 (SK-MEL-2) of 20.9 µM, an IC50 (A549) of 110 µM and an IC50 [1] of 30.5 µM. The IC50 (HCT-15) was 10.2 µM.

Work on `COc1ccc(Cn2c3c(c4cc(C)ccc4c2=O)C(=O)c2ccccc2-3)cc1` yielded an IC50 (SK-MEL-2) of 158 µM, an IC50 (A549) of 155 µM and an IC50 [1] of 102 µM. For the same compound, the IC50 (HCT-15) was 171 µM.

With `COc1ccc(Cn2c3c(c4cc(C)ccc4c2=O)C(OC)c2ccccc2-3)cc1` (stereo not drawn) the IC50 (SK-MEL-2) was 15.2 µM, the IC50 (A549) was 10.2 µM and the IC50 [1] was 1.36 µM. For the same compound, the IC50 (HCT-15) was 1.11 µM.

Compound `CCCCOC1c2ccccc2-c2c1c1cc(C)ccc1c(=O)n2Cc1ccc(OC)cc1` (stereo not drawn) has an IC50 (SK-MEL-2) of 3.37 µM, an IC50 (A549) of 3.24 µM and an IC50 [1] of 2.01 µM. It also gave an IC50 (HCT-15) of 4.4 µM.

Work on `COc1ccc(Cn2c3c(c4cc(C)ccc4c2=O)C(OCC(C)C)c2ccccc2-3)cc1` (stereo not drawn) yielded an IC50 (SK-MEL-2) of 2.07 µM, an IC50 (A549) of 1.87 µM and an IC50 [1] of 1.63 µM. The Activity [2] was “Active”.

Compound `COC1c2ccccc2-c2c1c1cc(C)ccc1c(=O)n2C` (stereo not drawn) has an IC50 (SK-MEL-2) of 70.3 µM, an IC50 (A549) of 130 µM and an IC50 [1] of 60.1 µM. For the same compound, the IC50 (HCT-15) was 20.9 µM.
